Screening results from PubChem.
NPY-Y2 PAM-ag – potentiates or activates human NPY-Y2 receptor; cells expressing NPY-Y2, potentiator/agonist read-out; activation, % at 3.6 µM; AID 1359; actives 0.45% (n = 220,000); in the data active means activation above about 27%;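 further: cells stimulated with NPY near EC25 plus isoproterenol at EC100; 0% = vehicle plus submaximal agonist and 100% = vehicle plus saturating agonist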
m-calpain inh – calpain II (pig) inhibition. inhibition, % at 16 µM. purified calpain II, fluorogenic peptide substrate, 30 min. actives 0.37% (n = 220,000);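 active means inhibition above about 50%, limit read from the data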
NPY-Y2 antag – NPY-Y2 (human) receptor antagonism; AID 793; inhibition, % at 2.7 µM; P49146; NPY-Y2 expressing cells, antagonist mode; actives 0.99% (n = 140,000); in the data active means inhibition above about 17%;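 further: 0% = vehicle with agonist challenge and 100% = reference antagonist with challenge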
NPY-Y1 PAM-ag – potentiates or activates human NPY-Y1 receptor. activation, % at 3.6 µM. NPY-Y1 expressing cells, potentiator/agonist activation. actives 0.37% (n = 220,000). P25929; in the data active means activation above about 33%, passing the limit was not always enough;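 further: cells stimulated with NPY at EC10 then isoproterenol at EC100; 0% = low agonist plus stimulus and 100% = saturating agonist plus stimulus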
Target sequence (P25929 whole entry, looked up): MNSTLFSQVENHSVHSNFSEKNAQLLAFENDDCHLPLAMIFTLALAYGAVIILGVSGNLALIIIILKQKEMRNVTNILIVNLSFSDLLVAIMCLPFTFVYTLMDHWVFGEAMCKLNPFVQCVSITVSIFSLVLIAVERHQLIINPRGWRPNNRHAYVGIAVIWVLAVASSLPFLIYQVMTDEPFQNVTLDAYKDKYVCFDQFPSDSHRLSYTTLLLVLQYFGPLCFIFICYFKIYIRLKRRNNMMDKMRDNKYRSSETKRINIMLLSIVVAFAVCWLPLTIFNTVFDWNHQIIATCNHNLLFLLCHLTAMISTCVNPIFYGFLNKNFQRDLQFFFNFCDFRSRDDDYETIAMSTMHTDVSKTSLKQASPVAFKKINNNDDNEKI
Tb hexokinase – blocks Trypanosoma brucei hexokinase 1 activity. actives 0.11% (n = 220,000). recombinant TbHK1, G6PDH-coupled NADH A340. inhibition, % at 10 µM. AID 1430;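 active means inhibition of 50% or more in the single-dose primary screen; inactive means inhibition below 50%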
NPY Y1 blocker – blocks the human neuropeptide Y Y1 receptor; HEK293-CNG Y1 cells, membrane potential fluorescence; NPY at EC95, then isoproterenol; inhibition, % at 3.6 µM; actives 1% (n = 200,000);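 active means inhibition above the campaign mean inhibition of all tested compounds plus 3 SD, cut at about 20% in these data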;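 further: 0% = DMSO wells given NPY plus isoproterenol and 100% = isoproterenol alone without NPY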
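Material: Y1- and CNG-channel-expressing HEK293 cells / Probe or stimulus: NPY 25 nM then isoproterenol 1 µM plus Ro 20-1724 25 µM / Doses: 3.6 µM single dose, DMSO 0.4% / Schedule: compound incubation 1 h at room temperature, readout 45 min post-stimulation / Signal: membrane potential fluorescence / Benchmarks: isoproterenol-only wells as full block versus NPY-plus-isoproterenol wells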
NPY-Y1 confirm – confirmation of human NPY-Y1 receptor potentiators or agonists. actives 20% (n = 280). AID 1546. activation, % at 3.6 µM. cell-based NPY-Y1 potentiator/agonist assay. shares compounds with NPY-Y1 PAM-ag; in the data active means activation above about 45%;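 further: cells challenged with NPY at its EC10 plus isoproterenol stimulus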
NPY-Y2 counter – NPY-Y2 potentiation or agonism as NPY-Y1 counter-screen; activation, % at 3.6 µM; actives 20% (n = 280); shares compounds with NPY-Y1 PAM-ag; HEK293-CNG cells, membrane-potential fluorescence (FLIPR), 1536-well; in the data active means activation above about 33%
NPY-Y1 ag – activates human NPY-Y1, counter-screen for NPY-Y1 potentiators | activation, % at 3.6 µM | HEK293 Y1-CNGC, membrane potential fluorescence, agonist mode | AID 1697 | shares compounds with NPY-Y1 PAM-ag | actives 50% (n = 280);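 active means percent activation above the mean of DMSO-only control wells plus 3 SD of those wells, cut at about 18% in these data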;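 further: cells challenged with isoproterenol plus Ro 20-1724 with no NPY in test wells; Y1 agonism lowers isoproterenol-driven cAMP and reduces probe fluorescence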
NPY-Y2 agonist – activates human NPY-Y2, counter-screen for NPY-Y1 hits; shares compounds with NPY-Y1 PAM-ag; HEK293 Y2-CNGC, membrane potential fluorescence, agonist mode; activation, % at 3.6 µM; actives 67% (n = 280); AID 1698;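 active means activation above the solvent-only control wells' mean plus 3 SD, cut at about 11% in these data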;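 further: 0% = DMSO with isoproterenol and 100% = 40 nM NPY maximal response; agonism lowers cAMP so well fluorescence drops in active wells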
CNGC counter – CNG channel inhibition, counter-screen for NPY-Y1 potentiators; actives 42% (n = 280); AID 1704; inhibition, % at 3.6 µM; HEK293-CNG parental, isoproterenol cAMP, membrane potential fluorescence; shares compounds with NPY-Y1 PAM-ag;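 active means inhibition above the mean of stimulated solvent-only control wells plus 3 SD, cut at about 22% in these data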;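 further: 0% = isoproterenol-stimulated DMSO wells and 100% = unstimulated DMSO wells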
* = called active by the depositor; . = no result shown. Rows were chosen to be rich in hits. Some 2.3% of all compounds tested hit in one or more screens of this group.

SMILES	NPY-Y2 PAM-ag	m-calpain inh	NPY-Y2 antag	NPY-Y1 PAM-ag	Tb hexokinase	NPY Y1 blocker	NPY-Y1 confirm	NPY-Y2 counter	NPY-Y1 ag	NPY-Y2 agonist	CNGC counter
C=CCN(c1ccccc1C(=O)O)S(=O)(=O)/C=C/c1ccccc1	9	-5	.	-5	-12	2	.	.	.	.	.
CCN(CC)S(=O)(=O)c1ccc(NC(=O)c2cccs2)cc1	-17	-11	.	86*	-1	1	-6	-2	-8	3	6
CCCNC(=O)c1csc2c1CCCCC2	-6	19	2	-20	-6	1	.	.	.	.	.
Cc1cccc(N2C(=S)NC3c4cc(Cl)ccc4OC2(C)C3C(=O)N(C)C)c1 (configuration not stated)	14	3	.	42*	0	-4	59*	32	44*	33*	47*
CCCn1c(SCC(=O)Nc2ccccc2C(=O)OC)nc2c1c(=O)n(C)c(=O)n2C	0	-6	3	3	-5	-2	.	.	.	.	.
COc1ccc(C(C)=O)cc1CSc1nc2ccccc2c(=O)n1-c1cccc(C)c1	-3	-67	6	-3	-14	1	.	.	.	.	.
Cc1nnc(-c2ccc(N3CCCCCC3)c([N+](=O)[O-])c2)o1	-3	-1	.	20	-29	.	.	.	.	.	.
CC(C)(C)c1ccc(-c2nc3n(c(=O)c2C#N)CCS3)cc1	5	12	.	9	-15	-5	.	.	.	.	.
COC(=O)c1ccc(CSc2nc3ccccc3c(=O)n2-c2ccc(OC)c(OC)c2)o1	4	-36	4	-11	-8	10	.	.	.	.	.
Cc1cc(C)n(-c2cccc(CN(C)Cc3nc(-c4cnccn4)no3)c2)n1	-4	9	.	1	-3	-2	.	.	.	.	.
Cc1ccc(NC(=O)c2noc3c2CCCCC3)cc1C	-5	-23	5	49*	-4	8	-11	-4	-11	-5	-14
CCCCOc1ccc2c(c1)C(=O)c1cc(O)ccc1-2	23	6	.	38*	10	-4	49*	41*	40*	39*	33*
Cc1cc(C(=O)Cn2nc(C(=O)O)c3ccccc3c2=O)c(C)n1-c1cccc(C(F)(F)F)c1	-20	14	.	-19	-5	.	.	.	.	.	.
O=C(CCC(=O)Nc1ccccc1Cl)NNC(=O)c1ccco1	10	1	2	1	11	2	.	.	.	.	.
COCCN=c1scc(-c2cccs2)n1/N=C/c1ccc(O)c(O)c1O	32	65*	0	54*	4	-3	32	20	29*	9	20
Cc1ccc2cc3c(NC(=O)C(C)C)nn(C)c3nc2c1	10	-258	-1	37*	-13	2	-3	-4	-2	6	1
CCCC(=O)Nc1ccc(NC(=O)CCc2ccccc2)cn1	17	-10	3	52*	1	-5	-1	1	-8	6	3
COC(=O)CSc1nc2ccc(N)cc2s1	21	3	.	45*	-4	-5	92*	67*	71*	64*	85*
CCC(=O)Nc1c2c(nn1-c1ccc(F)cc1)CS(=O)C2 (configuration not stated)	-7	-14	2	9	-3	2	.	.	.	.	.
COc1ccccc1NC(=O)Cc1noc(CSc2cccc[n+]2[O-])n1	-5	-48	-1	11	-5	4	.	.	.	.	.
CCN(CC)S(=O)(=O)c1cccc(NC2=NCC(C)S2)c1 (configuration not stated)	6	7	.	13	2	-1	.	.	.	.	.
O=C1c2cccc3cccc(c23)C(=O)N1CCN1CCN(CC(O)COCc2ccc(Cl)cc2)CC1 (configuration not stated)	29	11	3	37*	-24	3	41	46*	31*	57*	47*
COc1ccc(Oc2c(Cl)cnn(-c3ccc(Cl)c(Cl)c3)c2=O)cc1	20	24	-1	82*	-3	-5	78*	49*	61*	43*	65*
O=C(Nc1ccc([N+](=O)[O-])cc1)C(=O)Nc1cccc(C(=O)O)c1	35	-4	.	52*	-14	.	36	19	24*	8	35*
CCn1c(=O)c(C(=O)CN(C)Cc2cccc(OC)c2OC)c(N)n(Cc2ccccc2)c1=O	-5	-8	4	-12	-2	8	.	.	.	.	.
SMILES	NPY-Y2 PAM-ag	m-calpain inh	NPY-Y2 antag	NPY-Y1 PAM-ag	Tb hexokinase	NPY Y1 blocker	NPY-Y1 confirm	NPY-Y2 counter	NPY-Y1 ag	NPY-Y2 agonist	CNGC counter
Cc1ccc(O)c(N=Nc2ccc(S(=O)(=O)N3CCCC3)cc2)c1	35	-20	.	45*	-15	.	45*	32	30*	42*	27*
CN(C(=O)Nc1ccc(C(C)(C)C)cc1)C1CCCCC1	4	13	.	-12	-7	.	.	.	.	.	.
Cc1ccc(NC(=O)CSc2nc3ccccc3c(=O)n2CCCC(=O)N2CCCC2)cc1	9	-65	1	16	-9	-6	.	.	.	.	.
COCCCNCC(O)COc1ccccc1F (configuration not stated)	26	-20	.	49*	1	-1	30	25	31*	27*	4
Cc1cc(C(=O)CCl)c(C)n1CCc1ccc(F)cc1	0	6	.	4	-6	-1	.	.	.	.	.
CC(C)(C)c1ccc(Oc2ccc(N)cn2)cc1	39	2	.	49*	-2	.	41	40*	20*	40*	34*
COCCN(CC(=O)NC1CCCCC1)C(=O)CCCC(=O)Nc1ccccn1	4	4	.	6	0	10	.	.	.	.	.
O=C(Cc1ccc(Cl)cc1)Nc1ncc([N+](=O)[O-])s1	11	77*	.	36*	-1	-3	8	14	14	11*	6
